# Experimental data collected from several papers.
# Lines come from different studies, so protocols differ.
# Cell line: COLO 205
# Read-out: cell growth or viability
Structure (SMILES),method,concentration,time,quantity,value
CC(C)[C@H](N)c1nc2cc(-c3ccncc3F)sc2c(=O)[nH]1,MTT,,,IC50,24.8 nM
COc1cc2ccc(=O)oc2cc1OC,MTT,,24 h,IC50,> 100000 nM
COc1ccc(C(=O)/C=C/c2cccc(Cl)c2)cc1S(N)(=O)=O,SRB,10 µM,,inhibition,165%
Cc1cc(-c2cc3nc([C@@H](N)C(C)C)[nH]c(=O)c3s2)ccn1,MTT,,,IC50,1410 nM
COc1c2ccoc2c(OCC=C(C)C)c2oc(=O)ccc12,MTT,,24 h,IC50,> 100000 nM
COc1cc(Nc2nccc(-c3cnn4nc(OC)ccc34)n2)cc(C(F)(F)F)c1,ATP luminescence,,,IC50,510 nM
CC(C)[C@H](N)c1nc2cc(-c3ccnc(F)c3)sc2c(=O)[nH]1,MTT,,,IC50,89.3 nM
COc1cccc(Oc2ccccc2NC(=O)CNC(=O)c2cccc3ccccc23)c1,SRB,,48 h,GI50,282 nM
CC(C)C[C@H](NC(=O)[C@H](Cc1ccccc1)NC(=O)c1cnccn1)B(O)O,ATP luminescence,,,IC50,22 nM
COc1ccc(C(=O)/C=C/c2ccccc2Br)cc1S(N)(=O)=O,SRB,,48 h,GI50,2200 nM
